Screening results (PubChem)
Beta2AR agonist: beta2AR agonists driving receptor internalization, primary screen, cell-based, FAP fluorogen, flow cytometry; Beta-2 adrenergic receptor (Homo sapiens), P07550; Am2.2-beta2AR cells; response, % (test concentration not listed); 0.43% of 340,000 active;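 active = response above a set limit, near 3 SD of response in nonfluorescent compounds, cut at about 42% in these data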
Target sequence (P07550 whole entry, looked up): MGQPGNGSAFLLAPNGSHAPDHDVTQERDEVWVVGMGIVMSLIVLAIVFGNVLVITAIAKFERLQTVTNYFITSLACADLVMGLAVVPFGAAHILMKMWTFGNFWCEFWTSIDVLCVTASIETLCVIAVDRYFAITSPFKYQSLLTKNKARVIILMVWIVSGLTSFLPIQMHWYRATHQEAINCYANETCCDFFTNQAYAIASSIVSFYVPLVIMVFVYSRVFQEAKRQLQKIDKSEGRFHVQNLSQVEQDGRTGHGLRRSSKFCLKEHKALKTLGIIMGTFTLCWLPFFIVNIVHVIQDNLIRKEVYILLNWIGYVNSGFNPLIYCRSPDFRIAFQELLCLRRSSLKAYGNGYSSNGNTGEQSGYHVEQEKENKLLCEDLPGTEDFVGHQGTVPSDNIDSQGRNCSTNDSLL
ABHD5-PLIN5 inh: ABHD5-PLIN5 interaction inhibitors, primary screen, cell lysate, split luciferase complementation, luminescence | Perilipin-5 (Homo sapiens) + 1-acylglycerol-3-phosphate O-acyltransferase ABHD5 (Homo … | Split G. princeps luciferase complementation, 4 h | inhibition, % at 4 µM | 0.78% of 360,000 active | AID 602281, 2012;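 active = inhibition above the mean inhibition across every tested compound plus 3 SD, cut at about 22% in these data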;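 note: 0% = DMSO only wells and the 100% control is not disclosed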
SENP1 inh: human SENP1 catalytic domain inhibitors, primary screen, biochemical, FRET, uHTS | recombinant SENP1 catalytic domain, CyPet-SUMO1-YPet FRET cleavage | Sentrin-specific protease 1 (Homo sapiens), Q9P0U3 | inhibition, % at 10 µM | 0.21% of 360,000 active;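 active = inhibition at least 30% at 10 µM, raw YFP signal under a set limit, fluorescence ratio 0.5 to 1.5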;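 note: 0% = enzyme with DMSO and 100% = no enzyme wells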
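Material: hSENP1 catalytic domain, recombinant; medium: Tris pH 8 with BME, BSA, NP40 and catalase; compound: single concentration of 10 µM compound, 0.5% DMSO final; technique: FRET read of cyan and yellow fluorescence; timing: 50 min enzyme reaction, room temperature, light-protected; reagent: SFCypet-SUMO1-SFYpet substrate at 25 nM; control set: no-enzyme low, enzyme-DMSO high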
GRK2 inh: compounds blocking aptamer binding on GRK2 – biochemical, human GRK2, bead flow cytometry, HTS, primary screen; inhibition of aptamer binding, % at 10 µM; 0.59% of 330,000 active; FAM-aptamer displacement from GRK2;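 active = inhibition of aptamer binding above 40%, roughly 3 SD of noise, on plates passing a quality check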;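 note: median bead fluorescence of bound FAM aptamer so fluorescent compounds give negative values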
NadD block: inhibitors of S. aureus NadD, primary screen, biochemical, colorimetric, uHTS; purified NadD enzyme, colorimetric absorbance read-out; inhibition, % at 20 µM; 0.78% of 360,000 active; AID 602399, 2012; in the data active = inhibition above about 26%
The depositor's hits bear a star; / = no result given. In the library only some 2.5% were active in any assay of this set; here they are far more common.

SMILES	Beta2AR agonist	ABHD5-PLIN5 inh	SENP1 inh	GRK2 inh	NadD block
CN(C)c1ccc(/C=C2/C(=O)NC(=O)N(Cc3ccco3)C2=O)cc1	14	2	-16	30	12
O=C1NC(=O)N(Cc2ccc(F)cc2)C(=O)/C1=C\c1ccc([N+](=O)[O-])s1	-44	-9	4	0	37*
Cc1cc(C(=O)N2CCC3(CC2)OCCO3)no1	2	3	1	1	-3
CN(C)c1cc[n+](CC(O)C[n+]2ccc(N(C)C)cc2)cc1	-4	-1	1	1	1
COc1ccc(C(=O)OC2C[C@H]3CC[C@@H](C2)N3O)cc1OC (some centres undefined)	62*	-3	0	2	-9
C#C[C@@]1(O)CCC2C3CCC4=C/C(=N/OCC(=O)NC(CCC(N)=O)C(=O)O)CC[C@]4(C)C3CC[C@@]21C (some centres undefined)	-4	6	1	1	-2
Nc1cc(Cl)c2nonc2c1[N+](=O)[O-]	73*	20	-9	0	0
CN1C(=O)NC(=O)C(N=Nc2ccc(Cl)cc2)C1=O (centres undefined)	0	-2	-4	/	0
CCOc1ccc(-n2c(O)c(C=Nc3ccc(N(CC)CC)cc3)c(=O)[nH]c2=O)cc1	3	1	-23	3	18
COC(=O)C1=Nc2ccccc2/C1=C\c1c(O)n(-c2ccc(OC)cc2)c(=O)[nH]c1=O	13	38*	-1	0	4
O=C1NC(=O)N(Cc2ccccc2)C(=O)/C1=C/C=C/c1ccco1	76*	17	-57	1	13
CCn1nc(/C=C/c2ccccc2)nc2c(=O)n(C)c(=O)nc1-2	68*	-38	20	/	1
C[C@]12CCC(=O)CC1CCC1C2CC[C@]2(C)C(OC(=O)CCC(=O)O)CCC12 (some centres undefined)	-12	5	1	0	-4
COCCCNC(=O)Cn1cc(/C=C2\C(=O)NC(=O)N(c3ccccc3F)C2=O)c2ccccc21	33	27*	-2	1	4
COc1ccc2cc(C(=O)C3CCCN(C4CCOCC4)C3)ccc2c1 (centres undefined)	-4	3	1	0	-2
CCOC(=O)[C@]12Cc3c(cc(OC)c(OC)c3OC)[C@H]1N(C)C(=O)c1cc(OC)ccc12	/	23*	1	/	-2
CC(=O)OC(C)(C)/C=C/C(=O)C(C)(O)C1[C@H](O)C[C@@]2(C)C3CC=C4C(CC[C@@H](O)C4(C)C)[C@]3(CO)C(=O)C[C@]12C (some centres undefined)	52*	7	1	4	2
NC(Cc1cc(O)c(O)cc1O)C(=O)O (centres undefined)	/	/	/	71*	/
COc1ccc(Cn2c(N)c(C(=O)NCc3ccco3)c3nc4ccccc4nc32)cc1	3	22*	-25	0	30
C=C(C=O)CC1CC(O)[C@]2(C)OC3CC4OC5C[C@]6(C)O[C@]7(C)CCC8OC9C[C@]%10(C)OC%11C(C)=CC(=O)OC%11CC%10OC9C[C@@H](C)C8OC7CC6O[C@]5(C)CC5OC5C4OC3CC2O1 (some centres undefined)	107*	22*	-1	0	-10
CCN(CC)c1ccc(N=Cc2c(O)n(-c3ccccc3)c(=O)[nH]c2=O)cc1	6	-2	-37	100*	0
Cc1ccccc1N1C(=O)NC(=O)/C(=C\c2ccc3c(c2)CCCN3Cc2ccccc2)C1=O	13	-2	-7	0	39*
CC12CCC(=O)C=C1CC(N1CC1)C1C2CCC2(C)C(O)CCC12 (centres undefined)	-2	-3	-55	/	2
CS(=O)(=O)c1ccc(C2=C(CNC(=O)c3cccs3)[C@H]3CC[C@@H](C2)N3CCOc2ccccc2)cc1	/	1	2	/	4
N[C@@H](CCl)C(=O)O	3	-4	0	3	1
SMILES	Beta2AR agonist	ABHD5-PLIN5 inh	SENP1 inh	GRK2 inh	NadD block
O=C1NC(=O)[C@]2(Cc3ccccc3N3CCN(c4ccccc4)CC32)C(=O)N1Cc1ccccc1 (some centres undefined)	2	-7	-1	3	48*
CC(=O)OC(C)(C)/C=C/C(=O)C(C)(O)C1C(O)CC2(C)C3CC=C4C(CC(O)C(=O)C4(C)C)C3(C)C(=O)CC12C (centres undefined)	16	9	1	/	1
Cc1cc2c(cc1C)NP(=S)(c1ccccc1)N2	1	-12	0	/	1
CN1C(=O)/C(=C/c2cccn2-c2ccc3ccccc3c2)C(=O)NC1=S	47*	7	-8	0	44*
CC(=O)OC1(C)CC(C)C(=O)C(C(O)CC2CC(=O)NC(=O)C2)C1 (centres undefined)	68*	-1	3	/	0
NCCc1cc(O)c(O)cc1O	4	3	4	/	65*
O=C(NC1CCCCC1)N1Cc2cc(-c3ccccc3)ccc2-n2nncc2C1	/	4	0	/	1
O=c1[nH]c(=O)n(-c2ccccc2)c(O)c1/C=C/C=Nc1ccccc1	-9	5	-26	1	-6
CCC1(NS(=O)(=O)c2ccc(N)cc2)C(=O)N(C)C(=O)N(C)C1=O	-3	-6	0	/	-2
CC=C(CC)C1(CC)C(=O)NC(=S)NC1=O	-2	9	1	/	2
O=C(O)CCn1cc(C=C2C(=O)NC(=S)NC2=O)c(-c2ccccc2)n1	-1	7	2	1	2
Nc1cccc(SC2CC(=O)N(c3ccc(Cl)cc3C(=O)c3ccccc3)C2=O)c1 (centres undefined)	/	-6	-1	/	2
CC(CC(C)(C)N1CC1)=NO	-5	-6	2	/	1
CCOP(=O)(OCC)/C(C#N)=C/c1ccoc1	12	-1	-1	5	-7
CCOC(=O)C1CCCN(c2ccc([N+](=O)[O-])c3nonc23)C1 (centres undefined)	-17	14	83	/	-2
O=C1NC(=O)N(Cc2ccc(F)cc2)C(=O)/C1=C\c1ccc(N2CCCC2)cc1	14	-17	-4	0	33*
COc1ccc(C2=NS(=O)(=O)N(C)C(C(=O)N3CCC4(CC3)OCCO4)=C2)cc1OC	-1	0	2	2	-1
